The text below walks through data of ChEMBL document CHEMBL2150940, “Mechanism-based design, synthesis and biological studies of N⁵-substituted tetrahydrofolate analogs as inhibitors of cobalamin-dependent methionine synthase and potential anticancer agents” (Eur J Med Chem, 2012).

Bounds are passed on as bounds.

The test system of assay [1] is SK-OV-3. Kind of assay: Antiproliferative activity against human SKOV3 cells after 48 hrs. It is filed as functional, cell-based. The settings on record: SK-OV-3, 48 h. The method, boiled down:
(§1)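 Cells kept in RPMI-1640 with 10% fetal bovine serum, penicillin (100 units mL⁻¹) and streptomycin at 37 °C in humidified 5% CO₂. Exponentially growing cells were exposed to a range of compound concentrations for 48 h. Growth inhibition was read by MTT and SRB assays. Values are means of three independent experiments.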

Assay [2] has as its system KB. Kind of assay: Antiproliferative activity against human KB cells after 48 hrs. The class given is functional, cell-based. The method, boiled down:
as §1

The target of assay [3] is Methionine synthase (Homo sapiens, UniProt Q99707). Description: Inhibition of methionine synthase in human HL60 cells using L-homocysteine as substrate incubated for 3 hrs prior to substrate addition measured after 10 mins spectrophotometric analysis. It is filed as cell-based, HL-60. The method in brief:
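HL60 cells (1 × 10⁶/well) were serum-starved, then exposed 3 h to varied compound concentrations, lysed in HEPES pH 7.5 buffer and cleared at 4 °C. Lysate was mixed with potassium phosphate pH 7.2, DTT, 5-methyltetrahydrofolate, SAM and hydroxocobalamin (stock levels given) and preincubated 5 min at 37 °C. L-homocysteine started a 10 min 37 °C reaction. HCl/formic acid stop at 80 °C 10 min; A350 read.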

For assay [4], the system named is Bel-7402. Description: Antiproliferative activity against human Bel7402 cells after 48 hrs. The class given is functional, cell-based. The settings on record: Bel-7402, 48 h. The method in brief:
as §1

Assay [5] concerns the target T1, Dihydrofolate reductase (Homo sapiens, UniProt P00374).
T1 sequence (P00374 whole entry): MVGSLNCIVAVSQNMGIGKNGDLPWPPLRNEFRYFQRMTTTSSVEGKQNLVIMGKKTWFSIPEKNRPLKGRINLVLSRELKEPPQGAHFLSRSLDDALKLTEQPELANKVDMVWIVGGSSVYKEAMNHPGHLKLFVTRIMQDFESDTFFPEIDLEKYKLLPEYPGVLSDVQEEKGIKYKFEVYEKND
Description: Inhibition of human recombinant DHFR using dihydrofolate as substrate by spectrophotometric analysis. The method in brief: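 Recombinant human DHFR was followed spectrophotometrically in 0.1 mM dihydrofolate, 0.3 mM NADPH and 100 mM KCl, pH 7.5, at 32 °C.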

Assay [6] has as its system BGC-823. Kind of assay: Antiproliferative activity against human BGC823 cells after 48 hrs. The class given is functional, cell-based. The settings on record: BGC-823, 48 h. The method, boiled down: as §1
Assay [7] concerns HeLa. Description: Antiproliferative activity against human HeLa cells after 48 hrs. It is filed as functional, cell-based. The method in brief:
as §1

For assay [8], the system named is SK-OV-3. Description: Ratio of MTX IC50 to compound IC50 for human SKOV3 cells. The class given is functional.

Chain of Methionine synthase (Q99707 whole entry): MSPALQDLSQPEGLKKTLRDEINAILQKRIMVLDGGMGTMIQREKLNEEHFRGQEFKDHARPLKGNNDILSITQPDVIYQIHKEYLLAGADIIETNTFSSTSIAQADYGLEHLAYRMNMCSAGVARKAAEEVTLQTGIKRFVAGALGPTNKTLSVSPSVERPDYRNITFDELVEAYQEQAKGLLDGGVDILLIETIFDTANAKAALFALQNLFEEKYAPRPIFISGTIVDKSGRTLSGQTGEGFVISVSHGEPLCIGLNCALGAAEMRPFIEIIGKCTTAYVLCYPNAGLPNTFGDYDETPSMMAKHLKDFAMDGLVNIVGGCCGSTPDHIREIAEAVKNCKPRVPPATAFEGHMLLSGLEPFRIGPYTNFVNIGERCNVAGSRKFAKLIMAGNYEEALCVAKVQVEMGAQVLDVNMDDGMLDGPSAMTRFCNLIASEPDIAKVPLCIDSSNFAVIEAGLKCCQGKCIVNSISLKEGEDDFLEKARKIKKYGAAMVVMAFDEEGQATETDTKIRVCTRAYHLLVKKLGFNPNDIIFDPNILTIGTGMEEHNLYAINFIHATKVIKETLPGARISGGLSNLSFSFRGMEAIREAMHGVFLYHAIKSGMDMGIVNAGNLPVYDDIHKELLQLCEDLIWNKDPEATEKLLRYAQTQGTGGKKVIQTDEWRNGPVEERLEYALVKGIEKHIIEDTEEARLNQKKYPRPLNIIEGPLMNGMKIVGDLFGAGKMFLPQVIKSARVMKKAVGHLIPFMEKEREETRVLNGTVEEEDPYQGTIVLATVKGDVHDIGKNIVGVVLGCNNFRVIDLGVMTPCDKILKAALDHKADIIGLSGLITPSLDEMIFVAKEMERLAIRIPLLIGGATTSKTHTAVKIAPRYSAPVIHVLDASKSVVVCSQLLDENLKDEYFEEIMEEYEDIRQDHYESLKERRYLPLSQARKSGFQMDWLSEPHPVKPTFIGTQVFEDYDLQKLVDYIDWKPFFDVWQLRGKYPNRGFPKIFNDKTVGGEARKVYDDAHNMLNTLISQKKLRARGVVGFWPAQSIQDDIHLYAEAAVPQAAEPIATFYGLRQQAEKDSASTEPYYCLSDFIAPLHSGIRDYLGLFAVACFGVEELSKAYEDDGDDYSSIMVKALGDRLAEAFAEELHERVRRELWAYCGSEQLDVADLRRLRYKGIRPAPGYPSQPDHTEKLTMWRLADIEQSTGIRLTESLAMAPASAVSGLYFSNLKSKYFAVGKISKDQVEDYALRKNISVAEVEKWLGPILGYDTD

For the molecule `C=CCN(CC1CCc2nc(N)nc(N)c2N1CC=C)c1ccc(C(=O)N[C@@H](CCC(=O)O)C(=O)O)cc1` (some centres undefined), the IC50 amounted to 50200 nM in assay [1], 6.72 µM in assay [2] and 15.9 µM in assay [3].
Turning to `Nc1nc(N)c2c(n1)CCC1CN(c3ccc(C(=O)N[C@@H](CCC(=O)O)C(=O)O)cc3)CN21` (some centres undefined), the IC50 in assay [4] is 64.7 µM; in assay [5] it was 800 nM; in assay [1], 37400 nM; in assay [6], 180 nM; in assay [2], > 100 µM; in assay [7], 130 nM. This molecule registered an IC50 in assay [3] of 66.4 µM.
Regarding `C=CCN1c2c(N)nc(N)nc2CCC1CN(C)c1ccc(C(=O)N[C@@H](CCC(=O)O)C(=O)O)cc1` (some centres undefined), the IC50 in assay [4] is 61.5 µM; in assay [5], 420 nM; in assay [1], 573 nM; in assay [6] it was 2090 nM; in assay [2] it was > 100 µM; in assay [7] it was 227 nM. For the same molecule, in assay [3], the IC50 was > 100 µM.
For the molecule `C=CCN1c2c(N)nc(N)nc2CCC1CNc1ccc(C(=O)N[C@@H](CCC(=O)O)C(=O)O)cc1` (some centres undefined), the IC50 was 870 nM in assay [1], > 100 µM in assay [2] and 27.8 µM in assay [3].
Take `Nc1nc(N)c2nc(CNc3ccc(C(=O)N[C@@H](CCC(=O)O)C(=O)O)cc3)ccc2n1`: the IC50 was 18.3 µM in assay [4]; 18 nM in assay [5]; 10 nM in assay [1]; 10 nM in assay [6]; 2.7 µM in assay [2]; 3 nM in assay [7]. In addition, in assay [3], the IC50 was > 100 µM.
`Cc1ccc(S(=O)(=O)N2c3c(N)nc(N)nc3CCC2CN(C)c2ccc(C(=O)N[C@@H](CCC(=O)O)C(=O)O)cc2)cc1` (some centres undefined): the IC50 was found to be 0.325 µM in assay [4]; 1070 nM in assay [5]; 450 nM in assay [1]; 289 nM in assay [6]; 0.336 µM in assay [2]; 434 nM in assay [7]. Further, the IC50 in assay [3] worked out at 55 µM.
As for `CN(CC1CCc2nc(N)nc(N)c2N1C=O)c1ccc(C(=O)N[C@@H](CCC(=O)O)C(=O)O)cc1` (some centres undefined), the IC50 in assay [4] was 65.2 µM; in assay [5], 32 nM; in assay [1], > 100000 nM; in assay [6], 6900 nM; in assay [2] it was > 130 µM; in assay [7], 6000 nM. In assay [3], this molecule yielded an IC50 of 8.11 µM.
Take `CC(=O)N(CC1CCc2nc(N)nc(N)c2N1C=O)c1ccc(C(=O)N[C@@H](CCC(=O)O)C(=O)O)cc1` (some centres undefined): the half-maximal inhibitory concentration (IC50) is 12.3 µM in assay [4]; > 100000 nM in assay [5]; 34600 nM in assay [1]; 27000 nM in assay [6]; 20 µM in assay [2]; 41600 nM in assay [7]. Besides, in assay [3], the midpoint of inhibition, the IC50, lay at 1.73 µM.
As to `C=CCN1c2c(N)nc(N)nc2CCC1CNc1ccc(C(=O)N[C@@H](CCC(=O)O)C(=O)O)cc1Br` (some centres undefined), the concentration for half-maximal inhibition (IC50) in assay [1] was > 100000 nM; in assay [2], > 100 µM; in assay [3], 21 µM.
Regarding `Nc1nc(N)c2c(n1)CCC(CNc1ccc(C(=O)N[C@@H](CCC(=O)O)C(=O)O)cc1Br)N2CC(Br)CBr` (some centres undefined), the IC50 was 42 nM in assay [1], > 100 µM in assay [2] and 1.43 µM in assay [3]. For the same molecule, in assay [8], the “Ratio IC50” value stood at 1.4.
On to `CC(=O)N(CC1CCc2nc(N)nc(N)c2N1)c1ccc(C(=O)N[C@@H](CCC(=O)O)C(=O)O)cc1` (mixture of isomers), for which the IC50 was > 100 µM in assay [4]; 33 nM in assay [5]; > 100000 nM in assay [1]; > 100000 nM in assay [6]; 31.1 µM in assay [2]; > 100000 nM in assay [7]. Further, the IC50 in assay [3] was > 100 µM.
On to `Nc1nc(N)c2c(n1)CCC(CNc1ccc(C(=O)N[C@@H](CCC(=O)O)C(=O)O)cc1)N2` (mixture of isomers), for which the values for the IC50 in assay [1], in assay [2] and in assay [3] were 240 nM, > 100 µM and 87.9 µM, respectively.
In the case of `CN(CC1CCc2nc(N)nc(N)c2N1)c1ccc(C(=O)N[C@@H](CCC(=O)O)C(=O)O)cc1` (mixture of isomers), the IC50 in assay [5] is 33 nM; in assay [3], > 100 µM.
Consider `CN(Cc1cnc2nc(N)nc(N)c2n1)c1ccc(C(=O)N[C@@H](CCC(=O)O)C(=O)O)cc1` [METHOTREXATE], for which the results for the IC50 in assay [1] and in assay [2] were 60 nM and 20.9 µM, respectively.

For orientation: IC50 means the point on the concentration scale where inhibition reaches its midpoint.
